PMC8963331 (Toxicological Sciences, 2022)
Read-outs that look alike come from different tables or passages of the source. Marks after values point to notes of the source that are not given here.

What was measured:
[1] = tested on: beagle dogs; assay: Dog 4-, 13-, 39-week repeat-dose general toxicity studies; assay type: in vivo
[2] = as above; assay type: in vivo; conditions: both, beagle, dog, in vivo, oral
[3] = tested on: JAK1, JAK2, JAK3, and TYK2; conditions: ref Sandborn et al., 2020; cited from earlier work
[4] = Dog repeat-dose toxicity studies: plasma toxicokinetics; assay type: in vivo
[5] = tested on: humans; conditions: QD, ref Sandborn et al., 2020, cited from earlier work
[6] = Rat 4-, 13-, 26-week repeat-dose general toxicity studies; assay type: in vivo; conditions: both, Sprague-Dawley (Crl:CD), rat, in vivo, oral
Method in brief: (§1)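 Crl:CD Sprague Dawley rats, 7–8 weeks old at start, dosed daily by oral gavage (10 ml/kg) at 0 (vehicle), 30, 100 or 1000 mg/kg/day for 4, 13 or 26 weeks. n = 10/sex/group, plus 4-week dose-free recovery (n = 5/sex). Rats fasted overnight. Hematology, coagulation and clinical chemistry sampled at baseline, end of dosing and end of recovery. Sexes pooled; treated groups compared with vehicle; variance homogeneity by […] Levene test.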

[7] = tested on: Crl:CD Sprague Dawley (SD) rats; assay: as above; assay type: in vivo
Method in brief: as §1

[8] = Rat EFD study: maternal and fetal plasma toxicokinetics; assay type: in vivo
[9] = Exposure comparisons stated jointly for several nonclinical species; assay type: in vivo, rat, dog, rabbit
[10] = mice; 10 mg/kg oral; ref Sandborn et al., 2020; cited from earlier work
[11] = dog, 39-week study, 100 mg/kg/day
[12] = dog, 39-week study, 100 mg/kg/day, reversible
[13] = dog, 39-week study, 30 and 100 mg/kg/day
[14] = rat, 4 weeks, 1000 mg/kg/day, reversible
[15] = rat, 13 weeks, 1000 mg/kg/day, reversible
[16] = rat, 26 weeks, 1000 mg/kg/day, reversible
[17] = maternal rat, 30 and 100 mg/kg/day
[18] = maternal rat, GD 17, 1000 mg/kg/day

Structure (SMILES): Cc1cc(Nc2cc3ncccc3c(N[C@@H]3C[C@H]4CC[C@@H](C3)N4CCC#N)n2)n[nH]1 [izencitinib, Izencitinib]
- effects on ophthalmology, electrocardiography, food consumption, urinalysis ([1]; all dog studies): No effects
- tolerability ([1]; dog 4-week study, 300 mg/kg/day, after 12–13 days): not tolerated
- early euthanasia ([1]; dog 4-week study, 300/100 mg/kg/day, days 18 and 19): 3 dogs
- early euthanasia ([1]; dog 39-week study, 100 mg/kg/day, at 25–26 weeks, skin observations): 2 dogs
- organ weights and microscopic findings in male reproductive tissues ([1]; dog repeat-dose studies, up to highest tested doses): no microscopic findings
- effects on lipid levels ([1]; dog repeat-dose toxicity studies, any dose): no effects
- dose with decreased hematopoietic and lymphoid cellularity (microscopic) ([1]; dog, 4- and 13-week studies): ≥ 100 mg/kg/day
- red blood cell parameters, change ([1]; dog, 4- and 13-week studies, 100 mg/kg/day, reversible): 0.82–0.85 ×
- changes in reticulocyte levels ([1]; dog, 4- and 13-week studies, any dose): No changes
- no observed adverse effect level ([1]; dog, 4 weeks): 30^c mg/kg/day
- effects on white blood cell parameters ([1]; dog, 4 weeks, end of dosing phase): No significant effects
- fibrinogen levels, change ([1]; dog, 13- and 39-week studies, 100 mg/kg/day): 1.3–1.4 ×
- effects on white blood cell, lymphocyte, or neutrophil counts ([1]; dog, 13 weeks): No izencitinib-related effects
- no observed adverse effect level ([1]; dog, 13 weeks): 30^c mg/kg/day
- platelets, change ([1]; dog, 13 weeks, 100 mg/kg/day, reversible): 1.5 ×
- dose with decreased hematopoietic and lymphoid cellularity (microscopic) ([1]; dog, 39-week study): ≥ 30 mg/kg/day
- red blood cell parameters, change [1, 11]: 0.76–0.79 ×
- tolerability [1, 11]: not tolerated
- hemoglobin levels, change ([1]; dog, 39-week study, 100 mg/kg/day, after recovery): 0.87 ×
- white blood cell counts, change ([1]; dog, 39-week study, 100 mg/kg/day, recovery animals): 1.3 ×
- helper T cells (immunophenotyping), change [1, 12]: 0.71 ×
- lymphocyte counts, change [1, 12]: 0.70 ×
- total T cells (immunophenotyping), change [1, 12]: 0.71 ×
- total lymphocytes (immunophenotyping), change [1, 12]: 0.70 ×
- B cells (immunophenotyping), change ([1]; dog, 39-week study, 100 mg/kg/day, without reversibility in 4-week recovery): 0.59 ×
- neutrophils, change [1, 13]: 1.3–1.5 ×
- platelets, change [1, 13]: 1.3–2.2 ×
- hematocrit, change ([1]; dog, 39-week study, 30 and 100 mg/kg/day, after recovery): 0.90–0.92 ×
- reticulocytes, change ([1]; dog, 39-week study, 30 and 100 mg/kg/day, reversible): 0.45–0.51 ×
- red blood cell parameters, change ([1]; dog, 39 weeks, 30 mg/kg/day): 0.90–0.91 ×
- white blood cell counts, change ([1]; dog, 39 weeks, 30 mg/kg/day, end of dosing phase): 1.2 ×
- effects on prothrombin time or activated partial thromboplastin time ([1]; dog, any dose, 3 studies): No effects
- microscopic findings in GI tissues ([1]; dog, up to 100 mg/kg/day, all 3 studies): no adverse microscopic findings
- NOAEL at 39 weeks [2]: 30 mg/kg/day
- human cellular JAK IC50 range, uncorrected [3]: 12.73 to 80.31 ng/mL
- nonclinical:clinical systemic AUC margin at the NOAEL ([4]; dog 39-week study, 30 mg/kg/day, vs human 300 mg QD): 8 fold
- Mean Cave ([4]; dog female, 10 mg/kg/day oral, 4 weeks, last day of dosing): 1.90 ng/mL
- Mean Cave ([4]; dog female, 10 mg/kg/day oral, 13 weeks, last day of dosing): 1.53 ng/mL
- Mean Cave ([4]; dog female, 10 mg/kg/day oral, 39 weeks, last day of dosing): 3.11 ng/mL
- Mean Cave ([4]; dog female, 30 mg/kg/day oral, 4 weeks, last day of dosing): 14.8 ng/mL
- Mean Cave ([4]; dog female, 30 mg/kg/day oral, 13 weeks, last day of dosing): 10.8 ng/mL
- Mean Cave ([4]; dog female, 30 mg/kg/day oral, 39 weeks, last day of dosing): 20.5 ng/mL
- Mean Cave ([4]; dog female, 100 mg/kg/day oral, 13 weeks, last day of dosing): 96.7 ng/mL
- Mean Cave ([4]; dog female, 100 mg/kg/day oral, 39-week study, week 28 (day 197)): 131 ng/mL
- Mean Cave ([4]; dog male, 10 mg/kg/day oral, 4 weeks, last day of dosing): 2.30 ng/mL
- Mean Cave ([4]; dog male, 10 mg/kg/day oral, 13 weeks, last day of dosing): 1.61 ng/mL
- Mean Cave ([4]; dog male, 10 mg/kg/day oral, 39 weeks, last day of dosing): 2.08 ng/mL
- Mean Cave ([4]; dog male, 30 mg/kg/day oral, 4 weeks, last day of dosing): 19.1 ng/mL
- Mean Cave ([4]; dog male, 30 mg/kg/day oral, 13 weeks, last day of dosing): 12.5 ng/mL
- Mean Cave ([4]; dog male, 30 mg/kg/day oral, 39 weeks, last day of dosing): 15.9 ng/mL
- Mean Cave ([4]; dog male, 100 mg/kg/day oral, 13 weeks, last day of dosing): 190 ng/mL
- Mean Cave ([4]; dog male, 100 mg/kg/day oral, 39-week study, week 28 (day 197)): 69.6 ng/mL
- plasma Cave:protein-corrected JAK IC50 ratio ([4]; dog, 10 mg/kg/day): < 1 ×
- plasma Cave:uncorrected JAK IC50 ratio ([4]; dog, 10 mg/kg/day): < 1 ×
- plasma Cave:protein-corrected JAK IC50 ratio ([4]; dog, 30 mg/kg/day): < 1 ×
- plasma Cave:uncorrected JAK IC50 ratio ([4]; dog, 30 mg/kg/day): 1 ×
- time within the therapeutic range ([4]; dog, 30 mg/kg/day): 6 to 9 h
- plasma Cave:protein-corrected JAK IC50 ratio ([4]; dog, 100 mg/kg/day): 1–2 ×
- plasma Cave:uncorrected JAK IC50 ratio ([4]; dog, 100 mg/kg/day): 7–11 ×
- time at supratherapeutic plasma concentrations ([4]; dog, 100 mg/kg/day, all studies): up to 24 h
- plasma Cave:uncorrected JAK IC50 ratio ([4]; dog, ≥100 mg/kg/day): ≥ 7 ×
- dose up to which well tolerated ([5]; phase 1b, ulcerative colitis patients): 270 mg
- dose up to which well tolerated ([5]; phase 1 single ascending dose): 1000 mg
- NOAEL at 26 weeks [6]: 1000 mg/kg/day
- organ weights and microscopic findings in male reproductive tissues ([7]; rat repeat-dose studies, up to highest tested doses): no microscopic findings
- effects on lipid levels ([7]; rat repeat-dose toxicity studies, any dose): no effects
- spleen weight, change ([7]; rat, 100 mg/kg/day): 0.87 ×
- spleen weight, change ([7]; rat, 1000 mg/kg/day): 0.78–0.86 ×
- no observed adverse effect level ([7]; rat, 4 weeks): 1000^c mg/kg/day
- platelet counts, change ([7]; rat, 4 weeks, 100 mg/kg/day, reversible): 1.1 ×
- lymphocyte counts, change [7, 14]: 0.64 ×
- platelet counts, change [7, 14]: 1.2 ×
- white blood cell counts, change [7, 14]: 0.66 ×
- changes in red blood cell parameters ([7]; rat, 4 weeks, any dose): No changes
- no observed adverse effect level ([7]; rat, 13 weeks): 1000^c mg/kg/day
- lymphocyte counts, change ([7]; rat, 13 weeks, 100 mg/kg/day, reversible): 0.78 ×
- hemoglobin levels, change ([7]; rat, 13 weeks, 1000 mg/kg/day, end of dosing): 0.97 ×
- hemoglobin levels, change ([7]; rat, 13 weeks, 1000 mg/kg/day, end of recovery period): 0.95 ×
- lymphocyte counts, change [7, 15]: 0.64 ×
- platelet counts, change [7, 15]: 1.2 ×
- red blood cell counts, change [7, 15]: 0.96 ×
- white blood cell counts, change [7, 15]: 0.74 ×
- platelet counts, change ([7]; rat, 26 weeks, 1000 mg/kg/day): 1.1 ×
- white blood cell counts, change ([7]; rat, 26 weeks, 1000 mg/kg/day): 0.68 ×
- incidence of minimally decreased lymphoid cellularity, females [7, 16]: 1 of 10
- incidence of minimally decreased lymphoid cellularity, males [7, 16]: 4 of 10
- hemoglobin levels, change ([7]; rat, 26 weeks, all dose levels): 0.95 ×
- effects on food consumption, ophthalmic evaluations, clinical chemistry, urinalysis ([7]; rat, all repeat-dose studies): no effects
- changes in reticulocyte levels ([7]; rat, any dose, 3 studies): No changes
- effects on neutrophils ([7]; rat, any dose, 3 studies): No izencitinib-related effects
- changes in coagulation parameters ([7]; rat, any dose, all 3 studies): no changes
- other changes in organ weights or microscopic effects, including GI tissues ([7]; rat, up to 1000 mg/kg/day, all studies): No other changes
- tolerability ([7]; rat, up to highest tested dose 1000 mg/kg/day, 4-, 13-, 26-week studies): well-tolerated
- Cave:protein-corrected IC50 ratio [8, 17]: < 1 ×
- Cave:uncorrected IC50 ratio [8, 17]: < 1 ×
- Mean Cave ([8]; maternal rat, GD 6, 30 mg/kg/day oral): 0.613 ng/mL
- Mean Cave ([8]; maternal rat, GD 6, 100 mg/kg/day oral): 2.15 ng/mL
- Mean Cave ([8]; maternal rat, GD 6, 1000 mg/kg/day oral): 16.2 ng/mL
- Mean Cave ([8]; maternal rat, GD 17, 30 mg/kg/day oral): 0.663 ng/mL
- Mean Cave ([8]; maternal rat, GD 17, 100 mg/kg/day oral): 2.88 ng/mL
- plasma Cave:protein-corrected JAK IC50 ratio [8, 18]: < 1 ×
- plasma Cave:uncorrected JAK IC50 ratio [8, 18]: 2 ×
- time at supratherapeutic plasma levels [8, 18]: 12 to 15 h
- Mean Cave ([8]; maternal rat, GD 17, 1000 mg/kg/day oral): 23.8 ng/mL
- nonclinical:clinical AUC ratio at the NOAEL ([8]; rat EFD study, 1000 mg/kg/day, vs human 300 mg QD): 10 fold
- fetal plasma concentrations, all other samples ([8]; rat fetuses, below lower limit of quantitation): < 1 ng/mL
- concentration at 3 h ([8]; rat, fetal plasma, oral, 1000 mg/kg/day): 1.18 ng/mL
- nonclinical:clinical systemic exposure (AUC) ratio at the NOAEL dose ([9]; rat and dog general toxicity studies, each study, vs human 300 mg QD): 6- to 18 fold
- fetal exposure ([9]; rat and rabbit EFD studies): negligible
- maternal plasma Cave:JAK IC50 ratio ([9]; rat and rabbit EFD studies): 2–6 ×
- Cave:uncorrected IC50 ratio ([9]; rat and rabbit EFD, highest dose tested): ≥ 2 ×
- colon:plasma AUC ratio [10]: 3883
